Assay results as given in ChEMBL document CHEMBL1155063 (Bioorg Med Chem, 2008).

How the values were obtained:
T47D = assay: Cytotoxicity against human T47D cells at 10 uM after 48 hrs by MTT assay; assay type: functional
Procedure, shortened: (§1)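 Single-dose screen in the NCI 60-cell-line panel, run according to the Developmental Therapeutics Program protocol (one-dose mean graph). The result is the growth percentage of treated cells relative to untreated control cells.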

[1] = Cytotoxicity against human H1299 cells at 10 uM after 48 hrs by MTT assay realtive to control; assay type: functional; details: NCI-H1299, 48 h
Procedure, shortened: (§2)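 H1299 non-small-cell lung cells were kept in RPMI 1640 with 10% FBS and penicillin/streptomycin at 37 °C under 5% CO2. About 2 × 10^3 cells per well were pre-incubated for 24 h. Compound was added from freshly made DMSO solution diluted in complete medium and left for 48 h. MTT was then added for 4 h at 37 °C, followed by 20% SDS/50% DMF lysis buffer for 16 h at 37 °C, and absorbance read at 550 nm.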

[2] = Cytotoxicity against human H1299 cells at 100 uM after 48 hrs by MTT assay realtive to control; assay type: functional; details: NCI-H1299, 48 h; procedure, shortened: as §2
Hs-578T = assay: Cytotoxicity against human HS578T cells at 10 uM after 48 hrs by MTT assay; assay type: functional; details: values are per cent of control
Procedure, shortened: (§3)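 Single-dose screen on the NCI 60-cell-line panel, run to the Developmental Therapeutics Program protocol (one-dose mean graph). Each value is the growth percentage of treated cells against untreated control cells.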

LOX IMVI = assay: Cytotoxicity against human LOXIMVI cells at 10 uM after 48 hrs by MTT assay; assay type: functional; details: values are per cent of control; procedure, shortened: as §3
NCI-H522 = assay: Growth percent of human NCI-H522 cells at 10 uM after 48 hrs by MTT assay; details: NCI-H522, 48 h
DU-145 = assay: Cytotoxicity against human DU145 cells at 10 uM after 48 hrs by MTT assay; assay type: functional; details: DU-145, 48 h, values are per cent of control; procedure, shortened: as §3
SK-OV-3 = assay: Cytotoxicity against human SKOV3 cells at 10 uM after 48 hrs by MTT assay; assay type: functional; details: SK-OV-3, 48 h; procedure, shortened: as §3
SF-295 = assay: Cytotoxicity against human SF295 cells at 10 uM after 48 hrs by MTT assay; assay type: functional; details: SF-295, 48 h, values are per cent of control; procedure, shortened: as §3
EKVX = assay: Cytotoxicity against human EKVX cells at 10 uM after 48 hrs by MTT assay; assay type: functional; procedure, shortened: as §3
NCI/ADR-RES = assay: Cytotoxicity against human NCI/ADR-RES cells at 10 uM after 48 hrs by MTT assay; assay type: functional; procedure, shortened: as §3
UO-31 = assay: Cytotoxicity against human UO31 cells at 10 uM after 48 hrs by MTT assay; assay type: functional; details: UO-31, 48 h, values are per cent of control; procedure, shortened: as §1
A498 = assay: Cytotoxicity against human A498 cells at 10 uM after 48 hrs by MTT assay; assay type: functional; details: A498, 48 h; procedure, shortened: as §3
HCT-15 = assay: Growth percent of human HCT15 cells at 10 uM after 48 hrs by MTT assay; details: HCT-15, 48 h
[3] = target: T1, Telomerase reverse transcriptase (Homo sapiens, UniProt O14746); assay: Effect on human TERT expressed in H1299 cells at 1 uM after 24 hrs by SEAP assay relative to control
T1 sequence (O14746 whole entry): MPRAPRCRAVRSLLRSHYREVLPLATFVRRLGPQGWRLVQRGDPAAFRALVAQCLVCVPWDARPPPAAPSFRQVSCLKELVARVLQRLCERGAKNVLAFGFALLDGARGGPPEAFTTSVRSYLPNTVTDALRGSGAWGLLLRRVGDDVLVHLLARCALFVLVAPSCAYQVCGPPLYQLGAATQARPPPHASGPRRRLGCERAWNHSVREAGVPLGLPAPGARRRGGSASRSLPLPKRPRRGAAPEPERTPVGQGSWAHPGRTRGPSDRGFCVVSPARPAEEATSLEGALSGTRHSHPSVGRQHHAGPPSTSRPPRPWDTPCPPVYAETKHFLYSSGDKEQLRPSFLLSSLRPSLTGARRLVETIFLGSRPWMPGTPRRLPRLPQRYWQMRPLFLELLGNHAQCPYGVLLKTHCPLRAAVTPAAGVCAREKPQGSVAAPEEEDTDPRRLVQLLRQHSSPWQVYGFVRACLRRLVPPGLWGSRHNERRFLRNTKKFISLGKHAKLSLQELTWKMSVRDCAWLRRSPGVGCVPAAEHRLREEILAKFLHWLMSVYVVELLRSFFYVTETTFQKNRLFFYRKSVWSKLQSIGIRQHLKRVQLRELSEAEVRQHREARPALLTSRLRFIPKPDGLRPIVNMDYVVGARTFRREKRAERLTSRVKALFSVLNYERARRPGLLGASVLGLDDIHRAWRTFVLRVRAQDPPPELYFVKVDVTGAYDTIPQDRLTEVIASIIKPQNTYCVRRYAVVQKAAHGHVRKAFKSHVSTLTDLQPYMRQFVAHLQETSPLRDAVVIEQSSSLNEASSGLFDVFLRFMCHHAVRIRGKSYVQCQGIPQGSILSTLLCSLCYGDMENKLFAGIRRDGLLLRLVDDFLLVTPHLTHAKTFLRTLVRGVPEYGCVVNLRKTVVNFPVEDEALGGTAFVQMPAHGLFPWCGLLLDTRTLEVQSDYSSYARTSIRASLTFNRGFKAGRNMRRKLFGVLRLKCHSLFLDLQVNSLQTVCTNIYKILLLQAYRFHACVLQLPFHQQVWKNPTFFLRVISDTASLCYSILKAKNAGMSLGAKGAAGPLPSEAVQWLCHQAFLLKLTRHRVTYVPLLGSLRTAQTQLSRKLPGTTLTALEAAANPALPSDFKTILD

SK-MEL-5 = assay: Cytotoxicity against human SK-MEL-5 cells at 10 uM after 48 hrs by MTT assay; assay type: functional; details: SK-MEL-5, 48 h, values are per cent of control; procedure, shortened: as §3
SR = assay: Cytotoxicity against human SR cells at 10 uM after 48 hrs by MTT assay; assay type: functional; procedure, shortened: as §1
BT-549 = assay: Cytotoxicity against human BT549 cells at 10 uM after 48 hrs by MTT assay; assay type: functional; details: BT-549, 48 h; procedure, shortened: as §3
[4] = Cytotoxicity against human TERT immortalized BJ1 cells at 100 uM after 48 hrs by MTT assay relative to control; assay type: cell-based, BJ
Procedure, shortened: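 hTERT-immortalized BJ1 fibroblasts were grown in DMEM with 10% FCS, 1 mM pyruvate and 4 mM […]. Cells (about 2 × 10^3 per well) were seeded and held 24 h at 37 °C. Compounds were freshly dissolved in DMSO, diluted into medium and left on the cells 48 h. MTT was added for 4 h, then SDS/DMF lysis buffer for 16 h. Absorbance was read at 550 nm and expressed relative to untreated cells (100%).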

NCI-H460 = assay: Growth percent of human NCI-H460 cells at 10 uM after 48 hrs by MTT assay; details: NCI-H460, 48 h
UACC-62 = assay: Cytotoxicity against human UACC62 cells at 10 uM after 48 hrs by MTT assay; assay type: functional; details: UACC-62, 48 h, values are per cent of control; procedure, shortened: as §1
[5] = target: T1, Telomerase reverse transcriptase; assay: Effect on human TERT expressed in BJ1 cells at 1 uM after 24 hrs by SEAP assay realtive to control; details: BJ
SNB-19 = assay: Cytotoxicity against human SNB19 cells at 10 uM after 48 hrs by MTT assay; assay type: functional; details: SNB-19, 48 h, values are per cent of control; procedure, shortened: as §3
[6] = Cytotoxicity against human CAK1-1 cells at 10 uM after 48 hrs by MTT assay; assay type: functional; details: CAK1-1, 48 h; procedure, shortened: as §3
SK-MEL-28 = assay: Cytotoxicity against human SK-MEL-28 cells at 10 uM after 48 hrs by MTT assay; assay type: functional; details: SK-MEL-28, 48 h, values are per cent of control; procedure, shortened: as §3
OVCAR-4 = assay: Cytotoxicity against human OVCAR4 cells at 10 uM after 48 hrs by MTT assay; assay type: functional; details: OVCAR-4, 48 h; procedure, shortened: as §3
CCRF-CEM = assay: Cytotoxicity against human CCRF-CEM cells at 10 uM after 48 hrs by MTT assay; assay type: functional; procedure, shortened: as §3
SF-539 = assay: Cytotoxicity against human SF539 cells at 10 uM after 48 hrs by MTT assay; assay type: functional; details: SF-539, 48 h, values are per cent of control; procedure, shortened: as §3
MOLT-4 = assay: Cytotoxicity against human MOLT4 cells at 10 uM after 48 hrs by MTT assay; assay type: functional; details: MOLT-4, 48 h; procedure, shortened: as §3
Malme-3M = assay: Cytotoxicity against human MALME3M cells at 10 uM after 48 hrs by MTT assay; assay type: functional; details: values are per cent of control; procedure, shortened: as §3
SNB-75 = assay: Cytotoxicity against human SNB75 cells at 10 uM after 48 hrs by MTT assay; assay type: functional; details: SNB-75, 48 h, values are per cent of control; procedure, shortened: as §1
NCI-H322M = assay: Cytotoxicity against human NCI-H322M cells at 10 uM after 48 hrs by MTT assay; assay type: functional; procedure, shortened: as §3
MDA-MB-231 = assay: Cytotoxicity against human MDA-MB-231/ATCC cells at 10 uM after 48 hrs by MTT assay; assay type: functional; details: MDA-MB-231, 48 h; procedure, shortened: as §3
MCF7 = assay: Cytotoxicity against human MCF7 cells at 10 uM after 48 hrs by MTT assay; assay type: functional; details: MCF7, 48 h, values are per cent of control; procedure, shortened: as §3
NCI-H226 = assay: Cytotoxicity against human NCI-H226 cells at 10 uM after 48 hrs by MTT assay; assay type: functional; details: NCI-H226, 48 h; procedure, shortened: as §3

SMILES	growth percent at 10 µM (T47D)	viability at 10 µM [1]	viability at 100 µM [2]	growth, % of control at 10 µM (Hs-578T)	growth, % of control at 10 µM (LOX IMVI)	growth percent at 10 µM (NCI-H522)	growth, % of control at 10 µM (DU-145)	growth percent at 10 µM (SK-OV-3)	growth, % of control at 10 µM (SF-295)	growth percent at 10 µM (EKVX)	growth percent at 10 µM (NCI/ADR-RES)	growth, % of control at 10 µM (UO-31)	growth percent at 10 µM (A498)	growth percent at 10 µM (HCT-15)	residual activity [3]	growth, % of control at 10 µM (SK-MEL-5)	growth percent at 10 µM (SR)	growth percent at 10 µM (BT-549)	viability at 48 h, 100 µM [4]	growth percent at 10 µM (NCI-H460)	also measured
CC(=O)Nc1ccc2c(c1)C(=O)c1cc(NC(C)=O)ccc1C2=O	96.2%	83%	55%	133%	99%	93.6%	117%	101%	103%	95.3%	114%	96.4%	116%	93.9%	97%	109%	3.61%	93.3%	91%	109%	growth, % of control at 10 µM (UACC-62): 101%; residual activity [5]: 123%; growth, % of control at 10 µM (SNB-19): 94.4%; growth percent at 10 µM [6]: 105%; growth, % of control at 10 µM (SK-MEL-28): 118%; growth percent at 10 µM (OVCAR-4): 104%; growth percent at 10 µM (CCRF-CEM): 99.8%; growth, % of control at 10 µM (SF-539): 103%; growth percent at 10 µM (MOLT-4): 97%; growth, % of control at 10 µM (Malme-3M): 111%; growth, % of control at 10 µM (SNB-75): 107%; growth percent at 10 µM (NCI-H322M): 97.5%; growth percent at 10 µM (MDA-MB-231): 104%; growth, % of control at 10 µM (MCF7): 96.9%
CN(C)CC(=O)Nc1ccc2c(c1)C(=O)c1cc(NC(=O)CN(C)C)ccc1C2=O	24.6%	55%	15%	-6.11%	-52.3%	61.8%	78.7%	70.3%	-83.5%	102%	47.8%	-82.5%	-6.39%	16.3%	87%	82.6%	-46.5%	85.4%	39%	5.01%	growth percent at 10 µM (NCI-H226): 89.1%; growth, % of control at 10 µM (UACC-62): 22.3%; residual activity [5]: 96%; growth, % of control at 10 µM (SNB-19): 79.6%; growth percent at 10 µM [6]: 59.3%; growth, % of control at 10 µM (SK-MEL-28): 32.1%; growth percent at 10 µM (OVCAR-4): 45.7%; growth percent at 10 µM (CCRF-CEM): -13.2%; growth, % of control at 10 µM (SF-539): -3.72%; growth percent at 10 µM (MOLT-4): 29.1%; growth, % of control at 10 µM (Malme-3M): 96.2%; growth, % of control at 10 µM (SNB-75): 76.1%; growth percent at 10 µM (NCI-H322M): 32.4%; growth percent at 10 µM (MDA-MB-231): 4.49%; growth, % of control at 10 µM (MCF7): 7.92%
